Measurements as given in ChEMBL document CHEMBL3734706, “Syntheses and biological evaluation of C-3'-N-acyl modified taxane analogues from 1-deoxybaccatin-VI” (Eur J Med Chem, 2015).

What was measured:
MDA-MB-231 [1] = assay: Cytotoxicity against human MDA-MB-231 cells incubated for 72 hrs by MTT assay; type: functional, cell-based; conditions: MDA-MB-231, 72 h
In short: (§1)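 Exponentially growing human tumour cells exposed 72 h to compounds formulated in DMSO; survival read by MTT; dose–response curves over 0.001–100 μM; IC50 taken from curves.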

[2] = Cytotoxicity against human PC3 cells incubated for 72 hrs by MTT assay; type: functional, cell-based; conditions: PC-3, 72 h; in short: as §1
[3] = Cytotoxicity against human PC3 cells assessed as inhibition of cell survival upto 100 uM incubated for 72 hrs by MTT assay relative to control; type: functional, PC-3; in short: as §1
MDA-MB-231 [4] = assay: Cytotoxicity against human MDA-MB-231 cells assessed as inhibition of cell survival upto 100 uM incubated for 72 hrs by MTT assay relative to control; type: functional; in short: as §1
HepG2 = assay: Cytotoxicity against human HepG2 cells incubated for 48 hrs by CCK-8 assay; type: functional, cell-based; conditions: HepG2, 48 h
In short: (§2)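 Growing human tumour cells exposed to compounds for 48 h; viability read by CCK-8; IC50 determined.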

[5] = Cytotoxicity against human H460 cells incubated for 48 hrs by CCK-8 assay; type: functional, cell-based; conditions: NCI-H460, 48 h; in short: as §2
[6] = Cytotoxicity against human HCT116 cells assessed as decrease in cell protein incubated for 48 hrs; type: functional, cell-based; conditions: HCT-116, 48 h
A549 = assay: Cytotoxicity against human A549 cells; type: functional, cell-based

SMILES	IC50 (MDA-MB-231 [1]) [nM]	IC50 [2] [nM]	inhibition (INH) [3] [%]	inhibition (INH) (MDA-MB-231 [4]) [%]	IC50 (HepG2) [nM]	IC50 [5] [nM]	IC50 [6] [nM]	IC50 (A549) [nM]
CC(=O)O[C@@]12CO[C@@H]1C[C@H](O)[C@]1(C)[C@@H]2[C@H](OC(=O)c2ccccc2)C2C[C@H](OC(=O)[C@H](O)[C@@H](NC(=O)c3ccco3)c3ccccc3)C(C)=C([C@@H](O)[C@@H]1O)C2(C)C (stereo not given in full)	< 1	4	90	90	2020	289	–	–
CC(=O)OC1[C@H](OC(C)=O)C2=C(C)[C@@H](OC(=O)[C@H](O)[C@@H](NC(=O)c3ccccc3)c3ccccc3)CC([C@@H](OC(=O)c3ccccc3)[C@@H]3[C@]4(OC(C)=O)CO[C@@H]4C[C@H](OC(C)=O)[C@@]13C)C2(C)C (stereo not given in full)	–	–	–	–	–	–	31.5	–
COc1ccc(C(=O)N[C@@H](c2ccccc2)[C@@H](O)C(=O)O[C@H]2CC3[C@@H](OC(=O)c4ccccc4)[C@@H]4[C@]5(OC(C)=O)CO[C@@H]5C[C@H](O)[C@@]4(C)[C@@H](O)[C@H](O)C(=C2C)C3(C)C)cc1 (stereo not given in full)	< 1	10	90	90	567	199	–	–
CC(=O)O[C@H]1C(=O)[C@@]2(C)[C@H]([C@H](OC(=O)c3ccccc3)[C@]3(O)C[C@H](OC(=O)[C@H](O)[C@@H](NC(=O)c4ccccc4)c4ccccc4)C(C)=C1C3(C)C)[C@]1(OC(C)=O)CO[C@@H]1C[C@@H]2O [PACLITAXEL]	< 1	< 1	40	40	1220	4290	2.8	–
CCCCCC(=O)N[C@@H](c1ccccc1)[C@@H](O)C(=O)O[C@H]1CC2[C@@H](OC(=O)c3ccccc3)[C@@H]3[C@]4(OC(C)=O)CO[C@@H]4C[C@H](OC(C)=O)[C@@]3(C)C(=O)[C@H](OC(C)=O)C(=C1C)C2(C)C (stereo not given in full)	270	330	–	–	–	–	–	–
CC(=O)O[C@@]12CO[C@@H]1C[C@H](O)[C@]1(C)[C@@H]2[C@H](OC(=O)c2ccccc2)C2C[C@H](OC(=O)[C@H](O)[C@@H](NC(=O)c3ccc(CCl)cc3)c3ccccc3)C(C)=C([C@@H](O)[C@@H]1O)C2(C)C (stereo not given in full)	30	90	90	90	–	–	–	–
CC(=O)O[C@@]12CO[C@@H]1C[C@H](O)[C@]1(C)[C@@H]2[C@H](OC(=O)c2ccccc2)C2C[C@H](OC(=O)[C@H](O)[C@@H](NC(=O)c3cccs3)c3ccccc3)C(C)=C([C@@H](O)[C@@H]1O)C2(C)C (stereo not given in full)	1260	1630	90	90	–	–	–	–
CC(=O)O[C@@]12CO[C@@H]1C[C@H](O)[C@]1(C)[C@@H]2[C@H](OC(=O)c2ccccc2)C2C[C@H](OC(=O)[C@H](O)[C@@H](NC(=O)c3cc4ccccc4o3)c3ccccc3)C(C)=C([C@@H](O)[C@@H]1O)C2(C)C (stereo not given in full)	20	70	90	90	–	–	–	–
CCCCCC(=O)N[C@@H](c1ccccc1)[C@@H](O)C(=O)O[C@H]1CC2[C@@H](OC(=O)c3ccccc3)[C@@H]3[C@]4(OC(C)=O)CO[C@@H]4C[C@H](O)[C@@]3(C)[C@@H](O)[C@H](O)C(=C1C)C2(C)C (stereo not given in full)	< 1	10	40	40	–	–	–	–
CC(=O)O[C@H]1C(=O)[C@]2(C)[C@@H](OC(C)=O)C[C@H]3OC[C@@]3(OC(C)=O)[C@H]2[C@H](OC(=O)c2ccccc2)C2C[C@H](OC(=O)[C@H](O)[C@@H](NC(=O)c3ccccc3)c3ccccc3)C(C)=C1C2(C)C (stereo not given in full)	–	–	–	–	–	–	–	62
CCCCCC(=O)N[C@@H](c1ccccc1)[C@@H](O)C(=O)O[C@H]1CC2[C@@H](OC(=O)c3ccccc3)[C@@H]3[C@]4(OC(C)=O)CO[C@@H]4C[C@H](O)[C@@]3(C)[C@H]3OC(C)(C)O[C@@H]3C(=C1C)C2(C)C (stereo not given in full)	10	210	–	–	–	–	–	–
CC(=O)O[C@@]12CO[C@@H]1C[C@H](O)[C@]1(C)[C@@H]2[C@H](OC(=O)c2ccccc2)C2C[C@H](OC(=O)[C@H](O)[C@@H](NC(=O)c3ccc(F)cc3)c3ccccc3)C(C)=C([C@@H](O)[C@@H]1O)C2(C)C (stereo not given in full)	< 1	20	90	90	–	–	–	–
